Measured values as given in ChEMBL document CHEMBL4177701, “A novel series of enoyl reductase inhibitors targeting the ESKAPE pathogens, Staphylococcus aureus and Acinetobacter baumannii” (Bioorg Med Chem, 2018).
In brackets after ≈: the same amount, converted by molar mass. Activity calls are given as the source filed them. No cut-off for these calls is given here.

How the values were obtained:
[1] = Inhibition of Acinetobacter baumannii 2208 ATCC 19606 FabI using crotonyl-CoA as substrate in presence of NADPH/NADH after 10 mins by fluorescence assay; design: species or system Acinetobacter baumannii ATCC 19606 = CIP 70.34 = JCM 6841
Method in brief: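 AbFabI, 200 nM, in 50 mM MES/100 mM NaCl with 200 μM NADH, 0.1 mg/mL BSA and 0.01% triton. Reaction started with 300 μM crotonyl-CoA. NADH fluorescence read at 340/460 nm. Compounds tested at 0.4 nM–200 μM. Initial 10-min slopes were compared with a DMSO no-compound control. At least two independent experiments, each in duplicate; two-fold uncertainty.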

Staphylococcus aureus [2] = test: Antibacterial activity against Staphylococcus aureus Newman by microbroth dilution method; format: functional
Method in brief: (§1)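 Microbroth dilution MIC; each value is the mean of at least two runs, within two-fold experimental uncertainty.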

Staphylococcus aureus [3] = test: Antibacterial activity against methicillin-resistant Staphylococcus aureus subsp. aureus Rosenbach ATCC 43300 by microbroth dilution method; format: functional
Method in brief: (§2)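 Broth microdilution MIC; reported value is mean of at least two runs, within two-fold experimental uncertainty.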

Acinetobacter baumannii [4] = test: Antibacterial activity against Acinetobacter baumannii 2208 ATCC 19606 by microbroth dilution method; format: functional; conditions: ATCC 19606 = CIP 70.34 = JCM 6841 2208; method in brief: as §1
Escherichia coli [5] = test: Antibacterial activity against Escherichia coli BW25113 mutant by microbroth dilution method; format: functional; method in brief: as §2
[6] = target: T1, Enoyl-[acyl-carrier-protein] reductase [NADPH] FabI (Staphylococcus aureus) (UniProt Q6GI75); test: Binding affinity to Staphylococcus aureus subsp. aureus Rosenbach ATCC 43300 FabI by SPR assay
T1 sequence (whole entry): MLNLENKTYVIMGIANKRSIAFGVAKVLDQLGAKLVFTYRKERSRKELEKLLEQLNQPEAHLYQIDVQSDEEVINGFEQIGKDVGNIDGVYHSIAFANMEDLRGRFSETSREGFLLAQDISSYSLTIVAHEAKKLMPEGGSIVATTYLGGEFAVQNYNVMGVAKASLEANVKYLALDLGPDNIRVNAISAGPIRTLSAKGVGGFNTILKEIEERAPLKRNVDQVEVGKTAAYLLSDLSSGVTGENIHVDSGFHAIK

[7] = tested on: Acinetobacter baumannii ATCC 19606 = CIP 70.34 = JCM 6841; test: Binding affinity to Acinetobacter baumannii 2208 ATCC 19606 FabI by SPR assay
Acinetobacter baumannii [8] = test: Synergistic antibacterial activity against Acinetobacter baumannii 2208 ATCC 19606 assessed as colistin MIC by checkerboard method; format: functional; conditions: ATCC 19606 = CIP 70.34 = JCM 6841 2208
Acinetobacter baumannii [9] = test: Synergistic antibacterial activity against Acinetobacter baumannii 2208 ATCC 19606 in presence of colistin by checkerboard method; format: functional; conditions: ATCC 19606 = CIP 70.34 = JCM 6841 2208
Acinetobacter baumannii [10] = test: Synergistic antibacterial activity against Acinetobacter baumannii 2208 ATCC 19606 assessed as fractional inhibitory concentration in presence of colistin by checkerboard method; format: functional, ATCC 19606 = CIP 70.34 = JCM 6841 2208
[11] = target: T2, Enoyl-[acyl-carrier-protein] reductase [NADPH] FabI (Staphylococcus aureus, UniProt Q6GI75); test: Competitive inhibition of Staphylococcus aureus subsp. aureus Rosenbach ATCC 43300 FabI using crotonyl-CoA as substrate in presence of NADPH/NADH after 10 mins by fluorescence assay
T2 sequence (Q6GI75 whole entry): T1 sequence (whole entry)

[12] = Competitive inhibition of Acinetobacter baumannii 2208 ATCC 19606 FabI using crotonyl-CoA as substrate in presence of NADPH/NADH after 10 mins by fluorescence assay; design: species or system Acinetobacter baumannii ATCC 19606 = CIP 70.34 = JCM 6841
HepG2 [13] = test: Cytotoxicity against human HepG2 cells assessed as reduction in cell viability after 24 hrs in presence of 10% FBS by MTT assay; format: cell-based; conditions: HepG2, 24 h
Method in brief: (§3)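 HepG2 cells in EMEM with either 10% FBS or 0.5% FBS plus 10% Cell-Ess serum replacement. Seeded at 25,000 cells/well and incubated overnight at 37 °C, 5% CO2. Treated 24 h at 100–3 μg/mL, with matched DMSO controls. MTT added for 2 h, formazan extracted in DMSO, absorbance read at 570 nm. Run in duplicate; IC50 taken from the viability plot against the DMSO control.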

HepG2 [14] = test: Cytotoxicity against human HepG2 cells assessed as reduction in cell viability after 24 hrs in presence of 0.5% FBS by MTT assay; format: cell-based; conditions: HepG2, 24 h; method in brief: as §3
Staphylococcus aureus [15] = test: Antibacterial activity against Staphylococcus aureus RN4220 over-expressing FabI by microbroth dilution method; format: functional; method in brief: as §2
Escherichia coli [16] = test: Antibacterial activity against Escherichia coli BW25113 harboring TolC deletion mutant by microbroth dilution method; format: functional; method in brief: as §2
Staphylococcus aureus [17] = test: Selectivity ratio of MIC for Staphylococcus aureus RN4220 over-expressing FabI to MIC for Staphylococcus aureus RN4220; format: functional
Acinetobacter baumannii [18] = test: Synergistic antibacterial activity against MDR Acinetobacter baumannii ATCC BAA-1605 assessed as colistin MIC by checkerboard method; format: functional
Acinetobacter baumannii [19] = test: Synergistic antibacterial activity against MDR Acinetobacter baumannii ATCC BAA-1605 in presence of colistin by checkerboard method; format: functional
Method in brief: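 Checkerboard broth dilution in tryptic soy broth. Colistin 4 to 0.03 μg/mL against analog 100 to 0.19 μg/mL, crossed. Clear wells scored. ΣFIC = C/MIC(compound) + C/MIC(partner); <0.5 synergy, 0.5–2 indifference, >2 antagonism.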

Acinetobacter baumannii [20] = test: Synergistic antibacterial activity against MDR Acinetobacter baumannii ATCC BAA-1605 assessed as fractional inhibitory concentration in presence of colistin by checkerboard method; format: functional
Acinetobacter baumannii [21] = test: Synergistic antibacterial activity against MDR Acinetobacter baumannii ATCC BAA-1605 assessed as fold reduction in colistin MIC by checkerboard method; format: functional
[22] = target: T2, Enoyl-[acyl-carrier-protein] reductase [NADPH] FabI; test: Inhibition of Staphylococcus aureus subsp. aureus Rosenbach ATCC 43300 FabI using crotonyl-CoA as substrate in presence of NADPH/NADH after 10 mins by fluorescence assay
Method in brief: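 SaFabI enzyme, 300 nM, in 50 mM MES/100 mM NaCl with 200 μM NADPH, 0.1 mg/mL BSA, 0.01% triton; started with 400 μM crotonyl-CoA. NADPH fluorescence at 340/460 nm. Compounds 0.4 nM–200 μM. Slopes over first 10 min compared with DMSO control for % inhibition. At least two independent experiments, each in duplicate. Two-fold experimental uncertainty.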

Staphylococcus aureus [23] = test: Antibacterial activity against Staphylococcus aureus RN4220 by microbroth dilution method; format: functional; method in brief: as §2
Acinetobacter baumannii [24] = test: Synergistic antibacterial activity against Acinetobacter baumannii 2208 ATCC 19606 assessed as polymixin B MIC by checkerboard method; format: functional; conditions: ATCC 19606 = CIP 70.34 = JCM 6841 2208
Acinetobacter baumannii [25] = test: Synergistic antibacterial activity against Acinetobacter baumannii 2208 ATCC 19606 in presence of polymixin B by checkerboard method; format: functional; conditions: ATCC 19606 = CIP 70.34 = JCM 6841 2208
Acinetobacter baumannii [26] = test: Synergistic antibacterial activity against Acinetobacter baumannii 2208 ATCC 19606 assessed as fractional inhibitory concentration in presence of polymixin B by checkerboard method; format: functional, ATCC 19606 = CIP 70.34 = JCM 6841 2208
[27] = Selectivity index, ratio for IC50 for human HepG2 cells to MIC for methicillin-resistant Staphylococcus aureus subsp. aureus Rosenbach ATCC 43300; format: toxicity
[28] = Selectivity index, ratio for IC50 for human HepG2 cells to MIC for Staphylococcus aureus RN4220; format: toxicity; conditions: read-out: Selectivity Index
[29] = Selectivity index, ratio for IC50 for human HepG2 cells to MIC for Staphylococcus aureus RN4220 over-expressing FabI; format: toxicity

SMILES	IC50 [1]	MIC (Staphylococcus aureus [2])	MIC (Staphylococcus aureus [3])	MIC (Acinetobacter baumannii [4])	Activity [6]	Activity [7]	MIC (Acinetobacter baumannii [8])	MIC (Acinetobacter baumannii [9])	FIC (Acinetobacter baumannii [10])	Ki [11]	Ki [12]	IC50 (HepG2 [13])	IC50 (HepG2 [14])	MIC (Staphylococcus aureus [15])	MIC (Escherichia coli [16])	Selectivity ratio (Staphylococcus aureus [17])	MIC (Acinetobacter baumannii [18])	MIC (Acinetobacter baumannii [19])	FIC (Acinetobacter baumannii [20])	fold change (FC) (Acinetobacter baumannii [21])	also measured
COc1ccccc1C1CCN(C(=O)Cc2c(F)cccc2F)C1 (racemic)	3000 nM	151 µM (≈ 50 µg/mL)	> 200 µg/mL	> 200 µg/mL	Active	Active	0.19 µg/mL	50 µg/mL	0.38	2100 nM	1500 nM	279 µg/mL	65 µg/mL	–	–	–	–	–	–	–	MIC (Escherichia coli [5]): > 200 µg/mL
O=C(Cc1ccccc1Cl)N1CCC(c2ccc3c(c2)OCO3)C1 (racemic)	7800 nM	18.2 µM (≈ 6.26 µg/mL)	25 µg/mL (≈ 72.7 µM)	> 200 µg/mL	Active	Active	0.78 µg/mL	6.25 µg/mL	0.28	900 nM	3900 nM	64 µg/mL	46 µg/mL	> 200 µg/mL	25 µg/mL (≈ 72.7 µM)	>4	0.78 µg/mL	12.5 µg/mL	0.31	10	–
CC(=O)Nc1ccc(CC(=O)N2CCC(c3ccccc3)C2)cc1 (racemic)	> 100000 nM	–	> 200 µg/mL	> 200 µg/mL	Active	Active	–	–	–	> 37100 nM	> 50000 nM	–	–	> 200 µg/mL	> 200 µg/mL	–	–	–	–	–	IC50 [22]: > 100000 nM
O=C(Cc1c(F)cccc1F)N1CCC(c2ccccc2)C1 (racemic)	6900 nM	166 µM (≈ 50 µg/mL)	> 200 µg/mL	> 200 µg/mL	Active	Active	0.19 µg/mL	25 µg/mL	0.25	700 nM	3500 nM	237 µg/mL	> 200 µg/mL	> 200 µg/mL	–	–	–	–	–	–	MIC (Staphylococcus aureus [23]): 50 µg/mL (≈ 166 µM); MIC (Escherichia coli [5]): > 200 µg/mL
COc1ccccc1C1CCN(C(=O)/C=C/c2ccc(NC(C)=O)nc2)C1 (racemic)	420 nM	34.2 µM (≈ 12.5 µg/mL)	–	> 200 µg/mL	Active	Active	0.39 µg/mL	25 µg/mL	–	1300 nM	200 nM	219 µg/mL	138 µg/mL	–	0.75 µg/mL (≈ 2.05 µM)	4	0.78 µg/mL	12.5 µg/mL	0.31	10	MIC (Acinetobacter baumannii [24]): 15 µg/mL; MIC (Acinetobacter baumannii [25]): 50 µg/mL; FIC (Acinetobacter baumannii [26]): 0.37; Selectivity ratio [27]: 8.8; Selectivity ratio [28]: > 10; Selectivity ratio [29]: 4.4
O=C(Cc1ccccc1Cl)N1CCC(c2ccccc2)C1 (racemic)	3100 nM	41.7 µM (≈ 12.5 µg/mL)	–	> 200 µg/mL	Active	Active	0.39 µg/mL	12.5 µg/mL	0.31	4000 nM	1600 nM	79 µg/mL	55 µg/mL	–	–	4	0.78 µg/mL	25 µg/mL	0.25	10	MIC (Acinetobacter baumannii [24]): 3.75 µg/mL; MIC (Acinetobacter baumannii [25]): 50 µg/mL; FIC (Acinetobacter baumannii [26]): 0.28
